Screening data as filed in PubChem BioAssay.
The full list was thinned out, with hits kept by preference.
ABCG2 inh: inhibitors of human ABCG2 transporter, ABCB1 counter-screen. AID 1325. Q9UNQ0. inhibition, % at 6.6 µM. 190,000 tested, 0.1% active. IgMXP3 cells, JC-1 efflux, flow cytometry;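 active = inhibition above 80%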;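 also: 0% = DMSO and 100% = nicardipine control wells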
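Times: 10 min at 25 °C | Test system: Two drug-resistant human cell lines, ABCG2 and ABCB1 | Quantity: 3 million cells/mL final, two lines in 1:1 ratio | Signal: Flow cytometry, 530 nm JC-1 signal | Dosing: Compound at 6.6 µM | Controls: Nicardipine and DMSO wells | Reagent: JC-1 as fluorescent efflux pump substrate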
PKD1 kinase inh: PKD1 (human) kinase inhibition; Q15139; PKD1 kinase fluorescence polarization assay; inhibition, % (no concentration beside the values); 200,000 tested, 0.056% active
ABCB1 inh: blocks JC-1 efflux by human ABCB1 transporter. P08183. CCRF-Adr cells, flow cytometry. inhibition, % at 6.6 µM. 190,000 tested, 0.067% active. AID 1326; in the data active = inhibition above about 40%;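 also: 0% = vehicle and 100% = reference inhibitor; higher value means more JC-1 retained so stronger ABCB1 efflux block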
GSH fluor: compound fluoresces at 488/530 nm on GSH beads; GSH beads flow cytometry, compound fluorescence 488/530 nm; active compounds read high; fluorescence (KMESF) at 10 µM; 190,000 tested, 0.25% active; AID 1776; in the data active = fluorescence above about 89;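 also: glutathione beads carrying GST-tagged Bcl family fusion proteins plus one bare bead set; values are compound well signal with DMSO vehicle wells as background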
Avidin bead fluor: compound fluoresces at 488/530 nm on avidin beads | compound fluorescence 488/530 nm, flow cytometry; active compounds read high | fluorescence (KMESF) at 10 µM | 220,000 tested, 0.38% active | AID 1775; in the data active = fluorescence above about 47
Lmaj promast: Leishmania major promastigote growth inhibition; inhibition, % at 10 µM; 200,000 tested, 9% active; Leishmania major promastigotes, resazurin fluorescence viability; AID 1063;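 also: promastigotes grown with compound for 44 hours at 28 °C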
FP interf 140K: interferes with fluorescence polarization in PKD inhibitor counter-screen | inhibition, % at 10 µM | 85 tested, under 10 active | shares compounds with PKD1 kinase inh | PKD1 FP assay interference counter-screen | AID 1315; call rule not given here
L major 1uM: inhibitors of Leishmania major promastigote growth, repeat at 1 uM; shares compounds with Lmaj promast; L. major promastigote growth, resazurin fluorescence, 48 h; inhibition, % at 1 µM; 1,100 tested, 13% active; AID 1258;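 active = inhibition above about 50% in both repeat tests, limit read from the data; inconclusive = one repeat under the set limit, the other over it; inactive = both repeats under the set limit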
The depositor's hits bear a star; ? = inconclusive; . = not tested or not shown. Rule as the data show it, unless noted: active = inhibition above about 50%; inactive = the rest.

SMILES	ABCG2 inh	PKD1 kinase inh	ABCB1 inh	GSH fluor	Avidin bead fluor	Lmaj promast	L major 1uM	others
CNC(C(=O)c1ccccc1)C(OC(C)C)c1ccc(Cl)cc1 (configuration not stated)	0	3	0	21	32	25	.
CC(=O)c1ccc2c(c1)C1C(Cl)C(Sc3ccccc3[N+](=O)[O-])CC1C(c1ccccc1[N+](=O)[O-])N2 (configuration not stated)	2	0	0	64	7	54*	16
O=[N+]([O-])[N-][n+]1cnn(Cc2ccc(Cl)cc2)c1	0	-4	0	12	10	2	.
COc1ccc(-n2c(/C=C3/C(=O)Nc4ccccc43)nc3ccccc3c2=O)cc1	9	-6	1	25	9	11	.
O=C1C2CCN(CC2)C1Cc1ccc(OCCOc2ccccc2)cc1 (configuration not stated)	0	-8	0	68	7	100*	97*
Cc1cccc(C)c1OP(N)(=O)OCC(F)(F)F (configuration not stated)	9	-4	1	6	13	68*	-3
CCN1CC=C(c2c[nH]c3ccccc23)CC1	0	-1	0	26	4	99*	-5
Cc1cccc(OP(=O)(Nc2cccnc2)Oc2cccc(C)c2)c1	1	1	2	15	9	92*	?
NC(=O)c1cn(C2OC(CO)C(O)C2O)c2ncnc(N)c12 (configuration not stated)	1	94*	0	17	7	99*	97*	FP interf 140K=-13
COc1cccc(C(=O)C2CN(C)CC2c2ccc(Cl)cc2)c1 (configuration not stated)	1	2	1	21	10	11	.
Cc1[nH]c2ccccc2c1C(=O)CN1CC=C(c2ccccc2)CC1	-4	-9	0	23	12	0	.
Cc1c(P(=S)(c2ccccc2)c2ccccc2)[n+]2ccccc2n1C	5	5	0	16	9	73*	-9
CCN(CC)c1ccc(/C=N/c2sc3c(c2C#N)C2CCN3CC2)c(O)c1	4	7	2	28	3	14	.
Fc1ccc(CNCCc2ccccc2)cc1	4	2	1	12	26	0	.
CC(=O)c1c(C)n(Cc2ccccc2Cl)c2ccc(O)cc12	0	-3	0	52	10	-5	.
C[n+]1c(-c2ccccc2)cc(CCCCc2cc(-c3ccccc3)[n+](C)c(-c3ccccc3)c2)cc1-c1ccccc1	3	1	1	10	22	100*	95*
Cc1ccc(Cc2c(C)nc3nc(SCC(=O)N4CCC5(CC4)OCCO5)nn3c2C)cc1	4	-7	1	9	8	1	.
COc1ccc(-c2cc(-c3ccccc3)[n+](C)c(-c3ccccc3)c2)cc1	0	-2	0	9	20	100*	11
CN1CCN(c2c(F)cc([N+](=O)[O-])c(N)c2Br)CC1	-4	-9	-1	15	9	11	.
CCOP(=S)(NN(Cc1ccccc1)C(=O)c1ccccc1)OCC	19	0	1	10	7	89*	-22
CCCCC(=O)N/N=C/c1c(O)n(Cc2ccc(F)cc2)c(=O)[nH]c1=O	.	.	.	.	8	.	.
O=C1C=C2C=C[C@H]3C[C@]2(O1)[C@@H]1CCCCN13	0	-13	1	18	10	51*	-2
Nc1ccccc1-[n+]1c(-c2ccccc2)cc(-c2ccccc2)cc1-c1ccccc1	.	.	.	.	7	.	.
CN1C[C@H](CNC(=O)OCc2ccccc2)C[C@@H]2c3cccc4c3c(cn4C)C[C@H]21	0	6	0	21	10	69*	1
ClCCNc1nc2ccc(Cl)cc2[nH]1	2	-10	0	18	37	28	.
SMILES	ABCG2 inh	PKD1 kinase inh	ABCB1 inh	GSH fluor	Avidin bead fluor	Lmaj promast	L major 1uM	others
Cc1ccc(C2=NC(C)(C)N3C2C3c2ccc([N+](=O)[O-])cc2)cc1 (configuration not stated)	5	-7	1	12	13	57*	-18
O=c1c2ccccc2nc(CNc2ccccc2)n1-c1ccccc1	.	.	.	.	8	.	.
COc1ccc(CN2C(=O)NC(=O)/C(=C\c3cccc(OC)c3OC)C2=O)cc1	-2	3	-1	11	11	3	.
CCNC(=O)NC(=O)C(C)OC(=O)c1c(C)nn(Cc2ccccc2Cl)c1Cl (configuration not stated)	3	-2	3	4	13	51*	-12
CN(C)C(=O)Oc1ccc(Br)cc1C(=O)Nc1ccc(F)c(Cl)c1	.	.	.	.	7	.	.
CSc1ccc(CNC2CN3CCC2CC3)cc1 (configuration not stated)	0	-2	0	5	6	100*	66*
CC(ON1CC1(C(F)(F)F)C(F)(F)F)(C(N)=O)C(N)=O (configuration not stated)	0	-12	0	8	2	-5	.
CC(C)N1C(=O)CC2(CC[N+](C)(CCOC(=O)C(O)(c3ccccc3)c3ccccc3)CC2)C1=O (configuration not stated)	6	8	0	34	4	93*	-3
N=Cc1c(O)n(-c2ccc(C34CC5CC(CC(C5)C3)C4)cc2)c(=O)[nH]c1=O	1	-2	0	10	3	-5	.
O=C(c1ccc(N2CC3CC(C2)c2cccc(=O)n2C3)c([N+](=O)[O-])c1)N1CCCC1 (configuration not stated)	1	-4	0	11	22	-3	.
COc1ccc(C(=O)C2CCCN(Cc3ccc(C)s3)C2)c(OC)c1 (configuration not stated)	3	-10	1	14	11	80*	10
COc1ccc(CCNCc2ccc(OC)c(OC)c2OC)cc1	25	-9	2	24	11	2	.
O=c1[nH]c2ccccc2n1C1CCN(CCCC(c2ccc(F)cc2)c2ccc(F)cc2)CC1	0	-4	1	20	11	83*	9
CN1/C(=C\C=C\C2=[N+](C)c3ccc4ccccc4c3C2(C)C)C(C)(C)c2ccccc21	-5	20	-1	9	15	98*	101*
CC1(C)C[C@H]2C=C(C=O)[C@]3(C=O)C[C@]3(C)[C@H]2C1	1	-4	0	18	5	84*	-8
CC(C)(C)c1ccc(C(=O)C2CCCN(C3CCC3)C2)cc1 (configuration not stated)	2	1	1	9	9	93*	80*
